Experimental data pooled from the literature.
Each line is one published result; the experiments were not run side by side.
Target: G protein-coupled receptor kinase 3 (GRK3, Homo sapiens, UniProt P35626)
Sequence (P35626 1-688, as in one of the studies): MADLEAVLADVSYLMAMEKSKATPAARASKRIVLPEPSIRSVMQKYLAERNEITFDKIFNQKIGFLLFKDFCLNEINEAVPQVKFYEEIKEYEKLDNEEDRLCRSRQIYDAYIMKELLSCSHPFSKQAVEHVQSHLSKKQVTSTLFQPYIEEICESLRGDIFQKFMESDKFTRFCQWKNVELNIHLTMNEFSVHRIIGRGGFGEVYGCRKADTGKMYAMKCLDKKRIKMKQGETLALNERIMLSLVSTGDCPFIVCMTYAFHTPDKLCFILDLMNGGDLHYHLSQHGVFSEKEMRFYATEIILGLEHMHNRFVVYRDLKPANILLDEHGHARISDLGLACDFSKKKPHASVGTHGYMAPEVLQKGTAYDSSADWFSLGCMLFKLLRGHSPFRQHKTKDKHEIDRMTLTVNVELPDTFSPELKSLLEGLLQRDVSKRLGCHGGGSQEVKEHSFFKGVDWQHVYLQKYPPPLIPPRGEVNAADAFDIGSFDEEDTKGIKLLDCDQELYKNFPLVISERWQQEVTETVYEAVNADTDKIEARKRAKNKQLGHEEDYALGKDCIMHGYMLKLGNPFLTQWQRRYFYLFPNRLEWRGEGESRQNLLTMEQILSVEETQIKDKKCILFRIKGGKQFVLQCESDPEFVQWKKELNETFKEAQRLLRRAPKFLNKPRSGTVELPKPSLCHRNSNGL

O=C(Nc1ccc(Oc2ccc(F)cc2)cc1)N1CCc2ncccc2[C@H]1c1ccc(F)cc1  remaining binding (cell-free assay; competition with immobilised ligand; 1 µM): 95%
COc1ncc2cc3ccccc3nc2c1C#N  remaining binding (cell-free assay; competition with immobilised ligand; 5 µM): 53%
O=C1CCc2cc(Nc3cc(OC4CCOCC4)c([N+](=O)[O-])cc3Cl)ccc2N1  remaining binding (cell-free assay; competition with immobilised ligand; 1 µM): 100%
O=C(c1ccc(Nc2ncc(Cl)c(-c3ccc(Cl)s3)n2)cc1)N1CCC(N2CCCC2)CC1  remaining binding (binding; competition with immobilised ligand; 1 µM): 46%
c1cnn2ncc(-c3ccnc(N4CCC45COC5)n3)c2c1  remaining binding (binding; 1 µM): 29%
O=C(c1ccc(Nc2nccc(-c3cc4ccccc4s3)n2)cc1)N1CCC(N2CCCC2)CC1  remaining binding (binding; competition with immobilised ligand; 1 µM): 64%
COc1ccnn2ncc(-c3ccnc(N(C)C)n3)c12  remaining binding (binding; 1 µM): 57%
Nc1ncc2c(n1)-c1c([nH]c3ccc(C#CC4CC4)cc13)CCCC2  remaining binding (binding; competition with immobilised ligand; 1 µM): 97%
COc1cnc(Nc2cccc(S(N)(=O)=O)c2)nc1N1CCN(c2ccccc2)C(=O)C1  remaining binding (binding; competition with immobilised ligand; 1 µM): 70%
CN(C)C(=O)Cn1cc(-c2nc([C@@](C)(c3ccc(-c4cnc(N)nc4)cc3)C3CC3)no2)cn1  remaining binding (cell-free assay; competition with immobilised ligand; 1 µM): 86%
CC1CCCN1c1nccc(-c2cnn3ncccc23)n1 (centres unmarked)  remaining binding (binding; 1 µM): 100%
O=C(Nc1c[nH]nc1C(=O)NC1CCNCC1)c1cc(F)cc(F)c1  remaining binding (binding; competition with immobilised ligand; 1 µM): 82%
COc1ccc2c(c1)O[C@H](c1ccc(OC)c(OC)c1)C[C@@H]2NC(=O)C1(c2ccc3c(c2)OC(F)(F)O3)CC1  remaining binding (cell-free assay; competition with immobilised ligand; 1 µM): 100%
F[C@@H]1CCN(c2nccc(-c3cnn4ncccc34)n2)C1  remaining binding (binding; 1 µM): 13%
Cc1cnc(Nc2ccc(C(=O)N3CCC(N4CCCC4)CC3)cc2)nc1-c1cc2ccccc2s1  remaining binding (binding; competition with immobilised ligand; 1 µM): 73%
c1cncc(-c2cccc(Nc3nccc(NC4CCCCC4)n3)c2)c1  remaining binding (binding; competition with immobilised ligand; 10 µM): 99%
Cc1nc(N2CC[C@@H](O)C2)ncc1-c1cc(C(F)(F)F)cc2[nH]ncc12  remaining binding (binding; competition with immobilised ligand; 1 µM): 87%
C[C@@H]1CCN(c2nccc(-c3cnn4ncccc34)n2)C1  remaining binding (binding; 1 µM): 56%
C[C@H](c1ccnc(Nc2nc3ccc(-c4cc(N(C)C)ncn4)cc3[nH]2)c1)N1CCN(C(=O)CC(F)(F)F)CC1  remaining binding (cell-free assay; competition with immobilised ligand; 0.1 µM): 100%
CN(C)c1ncc(F)c(-c2cnn3ncccc23)n1  remaining binding (binding; 1 µM): 100%
